Results taken from ChEMBL document CHEMBL1806371, “Selenocyanates and diselenides: a new class of potent antileishmanial agents” (Eur J Med Chem, 2011).

What was measured:
Jurkat [1] = test: Cytotoxicity against human Jurkat cells infected with Leishmania infantum MCAN/ES/89/IPZ229/1/89 at 3 uM using propidium iodide staining by fluorescence contrast microscopy; type: cell-based
Leishmania infantum [2] = test: Antileishmanial activity against Leishmania infantum MCAN/ES/89/IPZ229/1/89 promastigotes assessed as growth inhibition at 25 uM after 24 hrs; type: functional
In short: (§1)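 Log-phase L. infantum promastigotes (RPMI-1640, 10% FCS, 25 mM HEPES, pH 7.2, 26 °C) treated at 2×10^6 parasites/mL for 24 h. Screening used 25, 12.5 and 6.25 μM to give percent growth inhibition. Living cells measured by flow cytometry with propidium iodide exclusion. At least three independent experiments.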

[3] = Selectivity ratio, ratio of IC50 for human Jurkat cells to IC50 for Leishmania infantum MCAN/ES/89/IPZ229/1/89 amastigotes; type: ADME, cell-based; details: read-out: Ratio IC50
In short: (§2)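 Selectivity index is IC50 against Jurkat or THP-1 cells divided by IC50 against L. infantum amastigotes. Host cells were treated in log phase at 4×10^5 cells/mL for 24 h at 37 °C, 5% CO2, at 0.08, 0.4, 2.0, 10.0 and 50.0 μM. Viability was measured by flow cytometry with propidium iodide exclusion.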

[4] = Human intestinal absorption in human; type: ADME, organism-based; details: read-out: HIA
In short: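 Values are computed, not measured. Human intestinal absorption (%) and Caco-2 permeability (nm/s) were predicted in silico with the PreADMET program.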

THP-1 [5] = test: Cytotoxicity against human THP1 cells infected with Leishmania infantum MCAN/ES/89/IPZ229/1/89 at 3 uM by phase contrast microscopy; type: cell-based; details: thp-1, 3 µM
In short: (§3)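 Drug was added to PMA-differentiated THP-1 cells infected with eGFP amastigotes, at 1, 3 and 15 µM, alongside a DMSO control at the highest assay concentration. Propidium iodide was added to a final 5 µg/mL, and cells were examined at once by phase contrast and fluorescence microscopy; PI stains dead cells.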

Jurkat [6] = test: Cytotoxicity against human Jurkat cells infected with Leishmania infantum MCAN/ES/89/IPZ229/1/89 at 1 uM using propidium iodide staining by fluorescence contrast microscopy; type: cell-based
Leishmania infantum [7] = test: Antileishmanial activity against Leishmania infantum MCAN/ES/89/IPZ229/1/89 promastigotes assessed as growth inhibition at 12.5 uM after 24 hrs; type: functional; in short: as §1
[8] = Selectivity ratio, ratio of IC50 for human THP1 cells to IC50 for Leishmania infantum MCAN/ES/89/IPZ229/1/89 amastigotes; type: ADME, cell-based; details: THP-1 cells, read-out: Ratio IC50; in short: as §2
THP-1 [9] = test: Cytotoxicity against human THP1 cells infected with Leishmania infantum MCAN/ES/89/IPZ229/1/89 at 1 uM using propidium iodide staining by fluorescence contrast microscopy; type: cell-based; details: thp-1, 1 µM; in short: as §3
Leishmania infantum [10] = test: Antileishmanial activity against Leishmania infantum MCAN/ES/89/IPZ229/1/89 amastigotes expressing GFP infected in human THP1 cells assessed as parasite infected cells after 48 hrs by flow cytometry (reference value: 35%); type: functional, THP-1
Leishmania infantum [11] = test: Antileishmanial activity against Leishmania infantum MCAN/ES/89/IPZ229/1/89 axenic amastigotes infected expressing GFP in human […] cells assessed as axenic parasite killing at 3 uM after 48 hrs by propidium iodide staining based flow cytometry; type: functional
THP-1 [12] = test: Cytotoxicity against human THP1 cells infected with Leishmania infantum MCAN/ES/89/IPZ229/1/89 at 3 uM; type: cell-based; details: thp-1, 3 µM
[13] = Permeability across human Caco2 cells; type: ADME, cell-based; details: Caco-2, read-out: permeability
Jurkat [14] = test: Cytotoxicity against human Jurkat cells infected with Leishmania infantum MCAN/ES/89/IPZ229/1/89 at 3 uM by phase contrast microscopy; type: cell-based
Jurkat [15] = test: Cytotoxicity against human Jurkat cells infected with Leishmania infantum MCAN/ES/89/IPZ229/1/89 at 1 uM by phase contrast microscopy; type: cell-based
Leishmania infantum [16] = test: Antileishmanial activity against Leishmania infantum MCAN/ES/89/IPZ229/1/89 amastigotes expressing GFP infected in human THP1 cells assessed as reduction in parasite infection rate at 3 uM after 48 hrs by flow cytometry; type: functional, THP-1; parameters: scale not given: the % may be the effect or the level left
Leishmania infantum [17] = test: Antileishmanial activity against Leishmania infantum MCAN/ES/89/IPZ229/1/89 axenic amastigotes infected in human THP1 cells expressing GFP assessed as complete killing of parasite at 3 uM after 48 hrs by propidium iodide staining based flow cytometry; type: functional, THP-1
Leishmania infantum [18] = test: Antileishmanial activity against Leishmania infantum MCAN/ES/89/IPZ229/1/89 promastigotes assessed as growth inhibition at 6.25 uM after 24 hrs; type: functional; in short: as §1
Jurkat [19] = test: Cytotoxicity against human Jurkat cells assessed as live cells in neubauer chamber after 24 hrs by trypan blue assay; type: cell-based
Leishmania infantum [20] = test: Antileishmanial activity against Leishmania infantum MCAN/ES/89/IPZ229/1/89 promastigotes after 24 hrs […]; type: functional, organism-based; details: MCAN/ES/89/IPZ229/1/89, 24 h; in short: as §1
THP-1 [21] = test: Cytotoxicity against human THP1 cells assessed as live cells in neubauer chamber after 24 hrs by trypan blue assay; type: cell-based; details: THP-1, 24 h
THP-1 [22] = test: Cytotoxicity against human THP1 cells infected with Leishmania infantum MCAN/ES/89/IPZ229/1/89 at 3 uM using propidium iodide staining by fluorescence contrast microscopy; type: cell-based; details: thp-1, 3 µM; in short: as §3
THP-1 [23] = test: Cytotoxicity against human THP1 cells infected with Leishmania infantum MCAN/ES/89/IPZ229/1/89 at 1 uM by phase contrast microscopy; type: cell-based; details: thp-1, 1 µM; in short: as §3
Leishmania infantum [24] = test: Antileishmanial activity against Leishmania infantum MCAN/ES/89/IPZ229/1/89 amastigotes after 24 hrs by microscopy; type: functional, organism-based; details: MCAN/ES/89/IPZ229/1/89, 24 h
In short: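 Axenic L. infantum amastigotes (M199, 10% FCS, pH 5.4, 37 °C) treated in log phase at 1×10^6 parasites/mL for 24 h. Living cells counted by flow cytometry with propidium iodide exclusion, with microscopic observation by phase contrast or fluorescence. At least three independent experiments.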

Leishmania infantum [25] = test: Ratio of miltefosine IC50 to compound IC50 for Leishmania infantum MCAN/ES/89/IPZ229/1/89 amastigotes; type: functional
Leishmania infantum [26] = test: Ratio of edelfosine IC50 to compound IC50 for Leishmania infantum MCAN/ES/89/IPZ229/1/89 amastigotes; type: functional
Leishmania infantum [27] = test: Antileishmanial activity against Leishmania infantum MCAN/ES/89/IPZ229/1/89 amastigotes expressing GFP infected in human THP1 cells assessed as parasite infected cells at 3 uM after 48 hrs by flow cytometry (reference value: 35%); type: functional, THP-1

Question: With `Nc1ccc([Se][Se]c2ccc(N)cc2)cc1` as the compound, how does the Activity (Jurkat [1]) read?
Answer: Non-toxic

Question: What about the GI (Leishmania infantum [2]) of the same compound?
Answer: 98%

Question: And the selectivity ratio [3]?
Answer: 32

Question: What about the Fa [4] of the same compound?
Answer: 97.6%

Question: What about the Activity (THP-1 [5]) of the same compound?
Answer: Non-toxic

Question: What about the Activity (Jurkat [6]) of the same compound?
Answer: Non-toxic

Question: And the GI (Leishmania infantum [7])?
Answer: 97.6%

Question: And the selectivity ratio [8]?
Answer: 24

Question: And the Activity (THP-1 [9])?
Answer: Non-toxic

Question: What about the Activity (Leishmania infantum [10]) of the same compound?
Answer: 9%

Question: What about the Activity (Leishmania infantum [11]) of the same compound?
Answer: 100%

Question: And the Activity (THP-1 [12])?
Answer: Non-toxic

Question: And the Papp [13]?
Answer: 2.29 ×10⁻⁶ cm/s

Question: And the Activity (Jurkat [14])?
Answer: Non-toxic

Question: What about the Activity (Jurkat [15]) of the same compound?
Answer: Non-toxic

Question: And the Activity (Leishmania infantum [16])?
Answer: 74%

Question: And the Activity (Leishmania infantum [17])?
Answer: 100%

Question: And the GI (Leishmania infantum [18])?
Answer: 95.8%

Question: What about the IC50 (Jurkat [19]) of the same compound?
Answer: 12.1 µM

Question: What about the IC50 (Leishmania infantum [20]) of the same compound?
Answer: 0.96 µM

Question: And the IC50 (THP-1 [21])?
Answer: 14 µM

Question: And the Activity (THP-1 [22])?
Answer: Non-toxic

Question: What about the Activity (THP-1 [23]) of the same compound?
Answer: Non-toxic

Question: Which results are given for `O=[N+]([O-])c1ccc(C[Se][Se]Cc2ccc([N+](=O)[O-])cc2)cc1`?
Answer: IC50 (Leishmania infantum [24]): 0.38 µM; GI (Leishmania infantum [2]): 98.7%; selectivity ratio [3]: 71; Fa [4]: 98.3%; GI (Leishmania infantum [7]): 96.3%; Ratio IC50 (Leishmania infantum [25]): 7.5; selectivity ratio [8]: 77; Activity (Leishmania infantum [10]): 17%; Papp [13]: 2.01 ×10⁻⁶ cm/s; Ratio IC50 (Leishmania infantum [26]): 2.2; GI (Leishmania infantum [18]): 81.8%; IC50 (Jurkat [19]): 26.8 µM; IC50 (THP-1 [21]): 18.8 µM

Question: Which IC50 (Leishmania infantum [24]) does the source give for `CCCCCCCCCCCCCCCCCCOCC(COP(=O)([O-])OCC[N+](C)(C)C)OC` (stereo unspecified) [EDELFOSINE] here?
Answer: 0.82 µM

Question: What about the selectivity ratio [3] of the same compound?
Answer: 15

Question: What about the Fa [4] of the same compound?
Answer: 98.4%

Question: What about the selectivity ratio [8] of the same compound?
Answer: 6

Question: What about the Activity (Leishmania infantum [27]) of the same compound?
Answer: 5%

Question: What about the Papp [13] of the same compound?
Answer: 3.94 ×10⁻⁶ cm/s

Question: And the IC50 (Jurkat [19])?
Answer: 12.2 µM

Question: And the IC50 (Leishmania infantum [20])?
Answer: 3.65 µM

Question: What about the IC50 (THP-1 [21]) of the same compound?
Answer: 4.96 µM

Question: For `O=[N+]([O-])c1ccccc1C[Se][Se]Cc1ccccc1[N+](=O)[O-]`, which IC50 (Leishmania infantum [24]) is on record?
Answer: 0.29 µM

Question: And the GI (Leishmania infantum [2])?
Answer: 77.2%

Question: What about the selectivity ratio [3] of the same compound?
Answer: 9

Question: And the GI (Leishmania infantum [7])?
Answer: 58.9%

Question: What about the “Ratio IC50” value (Leishmania infantum [25]) of the same compound?
Answer: 9.8

Question: What about the selectivity ratio [8] of the same compound?
Answer: 8

Question: What about the “Ratio IC50” value (Leishmania infantum [26]) of the same compound?
Answer: 2.8

Question: What about the GI (Leishmania infantum [18]) of the same compound?
Answer: 50%

Question: And the IC50 (Jurkat [19])?
Answer: 2.62 µM

Question: And the IC50 (Leishmania infantum [20])?
Answer: 12.5 µM

Question: What about the IC50 (THP-1 [21]) of the same compound?
Answer: 2.42 µM
